According to PMC4107104 (Hippocampus, 2014):

How the values were obtained:
[1] = biological target: recombinant human HDAC 1 (Homo sapiens, UniProt Q13547); test: HDAC enzyme inhibition assay, HDAC1; assay type: biochemical; conditions: read-out: In vitro IC50, HD1, NI = no inhibition up to 10 mM tested
How it was run: (§1)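 Recombinant human enzyme incubated at 37°C for 30 min in HDAC assay buffer with 5 μg BSA and fluorogenic substrate 3 (10 μM). Double-strength developer was then added for 20 min at room temperature, and fluorescence was read at ex 360/em 460 nm. The six-point concentration series was run in duplicate. Activity was taken as (F−Fb)/(Ft−Fb), with no-inhibitor as 100% and no-enzyme as 0%, and IC50 came from a sigmoidal nonlinear fit.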

[2] = biological target: recombinant human HDAC 2 (Homo sapiens, UniProt Q92769); test: HDAC enzyme inhibition assay, HDAC2; assay type: biochemical; conditions: read-out: In vitro IC50, HD2
recombinant human HDAC 2, sequence (Q92769 whole entry): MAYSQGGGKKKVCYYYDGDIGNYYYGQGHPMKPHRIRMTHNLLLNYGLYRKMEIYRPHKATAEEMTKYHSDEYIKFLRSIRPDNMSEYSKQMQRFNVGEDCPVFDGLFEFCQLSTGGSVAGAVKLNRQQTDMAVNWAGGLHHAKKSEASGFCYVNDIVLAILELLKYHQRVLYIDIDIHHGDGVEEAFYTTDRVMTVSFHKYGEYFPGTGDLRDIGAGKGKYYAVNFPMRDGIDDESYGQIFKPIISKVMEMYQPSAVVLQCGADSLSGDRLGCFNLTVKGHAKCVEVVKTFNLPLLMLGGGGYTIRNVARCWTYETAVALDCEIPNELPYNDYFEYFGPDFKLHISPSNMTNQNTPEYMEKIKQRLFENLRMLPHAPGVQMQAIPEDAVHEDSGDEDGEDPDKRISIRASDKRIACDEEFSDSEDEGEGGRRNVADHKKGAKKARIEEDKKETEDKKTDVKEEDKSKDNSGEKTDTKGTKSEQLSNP
How it was run: as §1

[3] = biological target: recombinant human HDAC 3 (Homo sapiens, UniProt O15379); test: HDAC enzyme inhibition assay, HDAC3; assay type: biochemical; conditions: read-out: In vitro IC50, HD3
recombinant human HDAC 3, sequence (O15379 whole entry): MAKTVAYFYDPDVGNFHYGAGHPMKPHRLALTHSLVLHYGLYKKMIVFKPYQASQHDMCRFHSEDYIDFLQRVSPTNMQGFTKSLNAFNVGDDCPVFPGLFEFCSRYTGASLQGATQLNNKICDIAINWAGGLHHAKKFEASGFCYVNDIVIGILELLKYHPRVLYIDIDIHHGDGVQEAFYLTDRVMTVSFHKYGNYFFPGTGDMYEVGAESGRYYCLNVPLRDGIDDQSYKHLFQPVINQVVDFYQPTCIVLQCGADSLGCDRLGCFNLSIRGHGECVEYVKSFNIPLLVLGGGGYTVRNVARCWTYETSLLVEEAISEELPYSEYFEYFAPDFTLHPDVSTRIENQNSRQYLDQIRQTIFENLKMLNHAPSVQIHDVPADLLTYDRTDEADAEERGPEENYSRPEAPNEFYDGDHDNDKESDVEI
recombinant human HDAC 3, sequence (Q9Y618 395-489 partner limits assumed): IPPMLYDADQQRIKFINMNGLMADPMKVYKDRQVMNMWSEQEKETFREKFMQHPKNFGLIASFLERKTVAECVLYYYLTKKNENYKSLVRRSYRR
How it was run: as §1

[4] = biological target: T1, recombinant human HDAC 8 (Homo sapiens, UniProt Q9BY41); test: HDAC enzyme inhibition assay, HDAC8; assay type: biochemical; conditions: read-out: In vitro IC50, HD8
T1 sequence (Q9BY41 1-377): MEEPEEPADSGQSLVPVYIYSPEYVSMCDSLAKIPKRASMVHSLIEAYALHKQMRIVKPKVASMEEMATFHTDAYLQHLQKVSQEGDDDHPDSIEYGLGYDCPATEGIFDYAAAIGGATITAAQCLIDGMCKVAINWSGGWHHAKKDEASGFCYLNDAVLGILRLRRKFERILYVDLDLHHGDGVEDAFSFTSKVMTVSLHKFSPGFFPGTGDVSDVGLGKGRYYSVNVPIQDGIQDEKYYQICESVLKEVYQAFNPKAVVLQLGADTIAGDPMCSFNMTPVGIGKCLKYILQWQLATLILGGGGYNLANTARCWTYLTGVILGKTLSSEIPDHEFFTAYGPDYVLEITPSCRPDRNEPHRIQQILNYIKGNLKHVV
How it was run: as §1

[5] = biological target: T2, recombinant human HDAC 10 (Homo sapiens, UniProt Q969S8); test: HDAC enzyme inhibition assay, HDAC10; assay type: biochemical; conditions: read-out: In vitro IC50, HD10
T2 sequence (Q969S8 1-669): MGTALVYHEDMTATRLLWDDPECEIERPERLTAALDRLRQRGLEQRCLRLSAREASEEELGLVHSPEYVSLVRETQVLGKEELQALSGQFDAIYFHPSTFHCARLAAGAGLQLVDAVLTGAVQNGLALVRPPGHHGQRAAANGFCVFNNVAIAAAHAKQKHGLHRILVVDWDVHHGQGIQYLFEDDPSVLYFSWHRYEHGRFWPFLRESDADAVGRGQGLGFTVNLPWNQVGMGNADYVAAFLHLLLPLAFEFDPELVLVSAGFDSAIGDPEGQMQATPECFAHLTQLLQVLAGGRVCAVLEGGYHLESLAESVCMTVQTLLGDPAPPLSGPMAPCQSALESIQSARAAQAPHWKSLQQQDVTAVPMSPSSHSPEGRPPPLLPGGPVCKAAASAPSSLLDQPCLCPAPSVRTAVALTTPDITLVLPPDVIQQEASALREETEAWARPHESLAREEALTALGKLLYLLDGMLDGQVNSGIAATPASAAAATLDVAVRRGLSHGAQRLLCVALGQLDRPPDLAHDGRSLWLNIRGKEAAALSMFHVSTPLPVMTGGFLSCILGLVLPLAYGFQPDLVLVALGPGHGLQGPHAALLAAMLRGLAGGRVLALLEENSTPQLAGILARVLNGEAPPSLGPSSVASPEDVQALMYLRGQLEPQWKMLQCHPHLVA
How it was run: as §1

[6] = biological target: T3, recombinant human HDAC 11 (Homo sapiens, UniProt Q96DB2); test: HDAC enzyme inhibition assay, HDAC11; assay type: biochemical; conditions: read-out: In vitro IC50, HD11
T3 sequence (Q96DB2 1-347): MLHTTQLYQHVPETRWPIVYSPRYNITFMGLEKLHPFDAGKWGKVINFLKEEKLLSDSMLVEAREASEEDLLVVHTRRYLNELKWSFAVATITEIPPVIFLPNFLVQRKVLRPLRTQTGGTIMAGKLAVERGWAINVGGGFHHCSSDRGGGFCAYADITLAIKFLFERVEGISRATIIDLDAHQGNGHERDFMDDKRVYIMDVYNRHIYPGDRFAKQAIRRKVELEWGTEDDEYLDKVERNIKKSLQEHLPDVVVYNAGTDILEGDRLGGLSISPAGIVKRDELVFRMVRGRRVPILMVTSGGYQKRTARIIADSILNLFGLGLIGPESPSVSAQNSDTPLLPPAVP
How it was run: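 Recombinant human enzyme incubated for 60 min at 37°C in HDAC assay buffer containing 5 μg BSA and substrate 3 at 10 μM. Developer (double strength) was added for 20 min at room temperature, and fluorescence was read at 360/460 nm. Six concentrations were tested in duplicate. Percent activity was normalised between no-inhibitor (100%) and no-enzyme (0%) wells, and IC50 came from sigmoidal nonlinear regression.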

[7] = system: hippocampal histone H3 and H4 acetylation; test: Brain/hippocampal histone acetylation after i.p. injection; assay type: in vivo, Long-Evans rats
[8] = system: contextual fear memory; test: Contextual fear conditioning, 24 hr retention; assay type: in vivo, Long-Evans rats; conditions: 1.2 g/kg i.p. 1 hr prior to CFC training

recombinant human HDAC 1, sequence (Q13547 whole entry): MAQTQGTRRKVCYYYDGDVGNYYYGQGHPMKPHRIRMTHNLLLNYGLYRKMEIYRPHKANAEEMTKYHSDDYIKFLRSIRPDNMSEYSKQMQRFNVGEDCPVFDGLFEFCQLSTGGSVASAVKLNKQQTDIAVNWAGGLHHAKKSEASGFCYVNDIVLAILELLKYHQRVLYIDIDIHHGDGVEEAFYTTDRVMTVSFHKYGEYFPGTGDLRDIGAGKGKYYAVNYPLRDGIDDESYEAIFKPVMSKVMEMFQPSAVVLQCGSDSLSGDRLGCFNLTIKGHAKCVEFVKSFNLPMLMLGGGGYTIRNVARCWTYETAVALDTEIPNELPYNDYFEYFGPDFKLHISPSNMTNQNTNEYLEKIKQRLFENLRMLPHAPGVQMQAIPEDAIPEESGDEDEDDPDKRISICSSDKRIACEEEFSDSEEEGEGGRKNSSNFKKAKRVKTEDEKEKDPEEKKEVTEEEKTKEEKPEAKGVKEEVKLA

Work on `CCCC(=O)[O-].[Na+]` [NaB, sodium butyrate] yielded an IC50 [1] of 330 µM, an IC50 [2] of 118 µM and an IC50 [3] of 126 µM. It also gave an IC50 [4] of 611 µM, an IC50 [5] of 543 µM and an IC50 [6] of 565 µM. The “histone H3 and H4 acetylation in whole hippocampus, 30 min” value ([7]; 30 min after 1.2 g/kg i.p.) was “increasing at 30 min relative to vehicle”, the “histone H3 and H4 acetylation in whole hippocampus, 60 min” value ([7]; 60 min after 1.2 g/kg i.p.) was “returning to baseline levels” and the “mean freezing at 24 hr retention test” value [8] was 12.73 s. For the same compound, the “retention of contextual fear memory at 24 hr” value [8] was “failed to enhance retention”.
